The list is not random: actives were taken first. Their share in the collection is about 2.1%.
SUMO HTRF inh = inhibitors of in vitro SUMOylation cascade, primary screen, biochemical, HTRF, uHTS; SUMO-conjugating enzyme UBC9 (Homo sapiens), P63279; HTRF SUMOylation assay, SAE1/SAE2 + UBC9; inhibition, % at 35 µM; 290,000 compounds, 0.36% hits; in the data active = inhibition above about 50%, passing the limit was not always enough
Target sequence (P63279 whole entry, looked up): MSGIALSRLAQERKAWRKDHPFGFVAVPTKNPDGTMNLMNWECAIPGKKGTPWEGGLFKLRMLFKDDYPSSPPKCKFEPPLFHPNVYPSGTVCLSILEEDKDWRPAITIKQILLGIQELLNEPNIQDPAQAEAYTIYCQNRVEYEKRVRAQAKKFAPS
NS3 helicase inh = inhibitors of HCV NS3 helicase, primary screen, biochemical, Cy5 molecular beacon fluorescence; inhibition, % at 10.9 µM; 290,000 compounds, 0.56% hits; Hepatitis C virus NS3 helicase; NS3 helicase DNA unwinding;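 active = inhibition above the mean of all tested compounds plus 3 SD, set per campaign, cut at about 35% in these data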;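 also: 0% = DMSO wells and 100% = thioflavine S control wells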
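Control set: DMSO versus 110 µM thioflavine S; Material: NS3 helicase fragment of HCV; Measured by: Cy5 fluorescence at 0 and 60 min, beacon hairpin quenching; Read-out basis: percent inhibition from t60/t0 fluorescence ratio; Times: reaction time 60 min, 25 °C; Repeats: single replicate; Compound dosing: single dose, 10.9 µM nominal final, DMSO 0.8% final.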
DNA FID counter-1 = compounds displacing fluorescent DNA intercalator, primary screen, artefact control for HCV NS3 helicase inhibitor project, biochemical, FID fluorescence; DNA fluorescent intercalator displacement; inhibition, % at 7.9 µM; 290,000 compounds, 0.17% hits; AID 1845, 2009;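 also: 0% = vehicle and 100% = reference compound; higher means more ethidium bromide displaced from hairpin DNA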
IMP-1 inh = IMP-1 metallo-beta-lactamase inhibitors, primary screen, biochemical, epi-absorbance readout, Pseudomonas aeruginosa enzyme | inhibition, % at 5.6 µM | purified IMP-1, nitrocefin hydrolysis, epi-absorbance fluorescence | 290,000 compounds, 0.45% hits;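 active = inhibition above the mean plus 3 SD of all compounds in the same screening run, cut at about 4.5% in these data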;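 also: 0% = IMP-1 with DMSO and 100% = DMSO wells lacking enzyme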
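System: Purified recombinant IMP-1 metallo-beta-lactamase enzyme | Measured by: Fluorescence quenching readout, ex 480/em 530 nm | Replication: Singlicate | Incubation: 15 min preincubation plus 25 min reaction at 25 °C | Evaluation: Percent inhibition from optical density relative to buffer-blank wells | Benchmarks: DMSO with and without IMP-1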
VIM-2 inh = VIM-2 metallo-beta-lactamase inhibitors, primary screen, biochemical, epi-absorbance readout, Pseudomonas aeruginosa enzyme; purified VIM-2, nitrocefin hydrolysis, epi-absorbance fluorescence; inhibition, % at 5.6 µM; 290,000 compounds, 0.89% hits; AID 1527, 2009;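 active = inhibition above the mean of all tested compounds plus 3 SD, cutoff set per screening run, cut at about 7.5% in these data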;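 also: red hydrolysis product quenches plate fluorescence so inhibitors raise well fluorescence; 0% = enzyme with DMSO and 100% = DMSO without enzyme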
VIM-2 inh confirm = P. aeruginosa VIM-2 enzyme inhibition – biochemical, epi-absorbance, HTS, confirmation; shares compounds with IMP-1 inh; purified VIM-2 enzyme, nitrocefin absorbance; inhibition, % at 5.6 µM; 200 compounds, 73% hits; in the data active = inhibition above about 8%;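 also: 0% = enzyme with vehicle and 100% = no enzyme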
TEM-1 counter = Serine beta-lactamase TEM-1 inhibition, biochemical epi-absorbance counter-screen for IMP-1/VIM-2 inhibitor program; shares compounds with IMP-1 inh; TEM-1 beta-lactamase, nitrocefin absorbance inhibition; inhibition, % at 5.6 µM; 200 compounds, 50% hits; AID 2184, 2009; in the data active = inhibition above about 0.66%
Target sequence (P62593 whole entry, looked up): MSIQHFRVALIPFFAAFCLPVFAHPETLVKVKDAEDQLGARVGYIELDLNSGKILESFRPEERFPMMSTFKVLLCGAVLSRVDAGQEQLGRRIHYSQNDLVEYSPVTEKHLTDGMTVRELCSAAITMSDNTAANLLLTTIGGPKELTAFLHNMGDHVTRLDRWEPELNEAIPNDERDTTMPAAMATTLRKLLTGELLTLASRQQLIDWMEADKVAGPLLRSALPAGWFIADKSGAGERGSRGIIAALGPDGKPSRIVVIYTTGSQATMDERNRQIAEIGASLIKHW
IMP-1 confirm = IMP-1 metallo-beta-lactamase inhibitors, confirmation, biochemical, epi-absorbance, hits shared with VIM-2 screen; shares compounds with IMP-1 inh; purified IMP-1 enzyme, absorbance substrate hydrolysis; inhibition, % at 5.6 µM; 200 compounds, 60% hits; AID 2189, 2009; in the data active = inhibition above about 4.9%;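 also: 0% = enzyme with vehicle and 100% = vehicle without enzyme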
NS3 helicase cf = HCV NS3 helicase inhibitors, retest, confirmation, biochemical, Cy5 molecular beacon fluorescence, triplicate; shares compounds with NS3 helicase inh; NS3 helicase DNA unwinding; inhibition, % at 10.9 µM; 1,600 compounds, 31% hits; AID 1943, 2009;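 active = inhibition above the mean of all tested compounds plus 3 SD, cutoff set per campaign, cut at about 36% in these data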
DNA FID counter-2 = compounds displacing fluorescent DNA intercalator, artefact control for HCV NS3 helicase inhibitor project, biochemical, FID fluorescence, triplicate; shares compounds with NS3 helicase inh; DNA fluorescent intercalator displacement; inhibition, % at 7.9 µM; 1,600 compounds, 4% hits; AID 1945, 2009;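 also: 0% = vehicle and 100% = reference compound; higher means more displacement of ethidium bromide from the DNA hairpin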
FID counter DR = compounds displacing fluorescent intercalator from DNA, dose response, counter-screen for HCV NS3 helicase inhibitor project, biochemical, fluorescence; shares compounds with NS3 helicase inh; fluorescent intercalator displacement from DNA; IC50, µM; 120 tested, under 10 active; AID 2172, 2009; call rule not given here
* hit, by the source's call; i = inactive; nt = not tested or not shown. Rule as the data show it, unless noted: active = inhibition above about 37%; inactive = the rest.

SMILES	SUMO HTRF inh	NS3 helicase inh	DNA FID counter-1	IMP-1 inh	VIM-2 inh	VIM-2 inh confirm	TEM-1 counter	IMP-1 confirm	NS3 helicase cf	DNA FID counter-2	others
COc1cc(/C=C2\SC(=S)N(C(C(=O)O)c3ccccc3)C2=O)ccc1O (stereo not given)	12.5	43.3*	-14.7	-5.2	6.7	nt	nt	nt	74.6*	-1.2
CC(c1ccccc1)n1c(-c2ccccc2F)n[nH]c1=S (stereo not given)	4.1	-2.3	-15.7	6.4*	9.1*	10.6*	-4.2	2.2	nt	nt
CC1C(=O)C(C)C(c2cc(Cl)ccc2O)NC1c1cc(Cl)ccc1O (stereo not given)	-7.0	-16.2	-5.8	-2.9	-1.4	nt	nt	nt	nt	nt
Cc1ccc(NC(=O)C2=C(c3ccccc3)S(=O)(=O)CCS2(=O)=O)cc1	18.5	38.3*	0.7	-2.5	-1.0	nt	nt	nt	58.8*	27.0	FID counter DR=>79.4
Cc1cccc(/N=C/c2c(O)ccc3oc4c(c23)CCCC4)n1	13.9	-4.3	2.4	-1.4	-3.1	nt	nt	nt	nt	nt
O=S(=O)(Nc1ncnc2sc3c(c12)CCC3)c1ccc2ccccc2c1	24.1	1.0	-32.5	-1.2	-3.3	nt	nt	nt	nt	nt
O=C(CCCSc1ccccc1)Nc1nc(-c2ccco2)c(-c2ccco2)s1	78.8*	91.8*	-18.6	-0.6	-3.5	nt	nt	nt	68.9*	17.8	FID counter DR=i
CC(C)OC(=O)/C(=C/c1ccco1)c1ccccc1	17.1	60.5*	-15.1	1.4	-0.1	nt	nt	nt	-19.5	-9.0
COc1cc(C(=O)Nc2nnc(SCC(=O)NCC3CCCO3)s2)cc(OC)c1OC (stereo not given)	14.1	1.8	-28.1	-0.4	0.7	nt	nt	nt	nt	nt
O=P(O)(O)c1cc(-c2ccccc2)oc1-c1ccccc1	-5.6	9.5	-10.1	22.4*	30.4*	39.6*	-2.2	22.6*	nt	nt
CNc1ccccc1C(=O)OC(C)C(=O)Nc1ccc(Cl)cn1 (stereo not given)	0.5	-0.2	-13.1	2.6	1.2	nt	nt	nt	nt	nt
O=C(/C=C/c1ccc(Br)o1)Nc1nnc(C2CC2)s1	43.9	13.3	-8.3	-2.1	-3.2	nt	nt	nt	nt	nt
Cc1oc(-c2ccccc2)cc1C(=O)NC1CCN(Cc2ccccc2)CC1	14.6	-0.7	7.8	-1.5	-1.1	nt	nt	nt	nt	nt
COCCNC(=S)N/N=C1\CC(C)CC(C)(C)C1 (stereo not given)	1.2	-3.3	5.8	-4.6	-2.7	nt	nt	nt	nt	nt
CC(C)Cc1nnc(NC(=O)CCC(=O)Nc2ccc(Cl)cc2)s1	3.4	7.0	-14.2	-0.9	-4.3	nt	nt	nt	nt	nt
COc1ccc(OC)c(NC(=O)CCC(=O)Nc2nnc(C(C)C)s2)c1	nt	-0.8	-34.8	-3.8	-0.7	nt	nt	nt	nt	nt
O=C(OCC(=O)c1c[nH]c2ccccc12)c1ccco1	7.5	-2.2	-0.9	3.1	-0.8	nt	nt	nt	nt	nt
Cc1cc(C)c(C(=O)N2CCCC(N3CCN(c4ccc(F)cc4)CC3)C2)o1 (stereo not given)	15.7	-2.4	-13.0	1.1	-0.5	nt	nt	nt	nt	nt
O=C(/C=C/c1ccco1)Nc1nc(-c2ccc(F)c(F)c2)cs1	8.7	53.6*	-3.7	0.5	1.3	nt	nt	nt	-5.8	5.3
CN(C)c1nc(N)c([N+](=O)[O-])c(NCCO)n1	0.8	4.1	-0.2	-1.2	-1.3	nt	nt	nt	nt	nt
OCCN1CCN(Cc2cc(Cl)c3cccnc3c2O)CC1	-43.6	-2.4	2.3	-2.5	-2.5	nt	nt	nt	nt	nt
O=c1oc(-c2ccccc2)cc(Cl)c1Cl	-20.8	-5.3	-1.7	-4.2	-1.2	nt	nt	nt	nt	nt
CC1CCc2nc3sc4c(c3c(N)c2C1)CCCC4 (stereo not given)	-8.0	-10.2	1.6	-2.7	6.2	nt	nt	nt	nt	nt
CCC(c1c(C)n(C)n(-c2ccccc2)c1=O)c1c(C)n(C)n(-c2ccccc2)c1=O	-1.6	38.6*	0.3	39.2*	36.3*	-2.5	-4.3	-3.6	-13.4	-2.5
COc1cc(OC)c(-c2c3cc(O)c(=O)cc-3oc3cc(O)c(O)cc23)cc1OC	80.1*	50.7*	-35.0	7.0*	15.5*	48.9*	74.6*	45.9*	85.5*	-167.0
SMILES	SUMO HTRF inh	NS3 helicase inh	DNA FID counter-1	IMP-1 inh	VIM-2 inh	VIM-2 inh confirm	TEM-1 counter	IMP-1 confirm	NS3 helicase cf	DNA FID counter-2	others
Oc1ccc(CN2CCN(c3ccccc3)CC2)c2cccnc12	0.7	3.6	2.6	-1.7	-3.0	nt	nt	nt	nt	nt
O=C(Nc1cccc(Cl)c1)c1ccc(=O)[nH]n1	-3.0	4.6	2.7	1.2	1.9	nt	nt	nt	nt	nt
O=C(O)CCCN1C(=O)/C(=C/C=C/c2ccco2)SC1=S	70.4	73.3*	-9.3	10.0*	7.1	-0.8	-4.0	-2.8	76.4*	4.1
Cc1c(O)ccc(C(=O)CN2CCN(Cc3ccc4c(c3)OCO4)CC2)c1O	2.0	84.3*	98.2*	87.4*	91.0*	-0.9	-5.6	-2.2	-4.5	34.5
Cc1oc2c(cc(NS(=O)(=O)c3ccc(Cl)cc3)c3ccccc32)c1C(=O)O	8.6	-7.2	-35.7	2.5	-0.1	nt	nt	nt	nt	nt
Clc1ccc(C2Nc3cccc4cccc(c34)N2)cc1	28.2	69.2*	-8.2	-1.3	-2.8	nt	nt	nt	-28.4	26.4
CCOC(=O)NC(=O)C(/C=N/c1sccc1C(=O)OC)=C(\C)O	14.6	-10.2	-4.8	8.6*	7.8*	10.1*	-2.6	-2.8	nt	nt
O=[N+]([O-])c1cc2oc3c(c2c(C=NCc2ccccc2)c1O)CCCC3	24.6	51.1*	-2.1	0.8	-3.6	nt	nt	nt	74.6*	69.2*
O=C(Nc1ccc2oc(-c3ccccc3F)nc2c1)c1ccc([N+](=O)[O-])o1	48.1	2.2	1.5	41.5*	12.4*	8.5*	7.1*	24.3*	nt	nt
Cc1cc2nc3c(=O)[nH]c(=O)[nH]c3nc2c([N+](=O)[O-])c1N	75.6*	12.3	2.1	12.2*	12.4*	11.1*	19.8*	4.3	nt	nt
